Data taken from paper PMC4042847 (Journal of the American Chemical Society, 2013).

Key:
SHV-1 β-lactamase = SHV-1 β-lactamase (Klebsiella pneumoniae, UniProt P0AD64); assay: Steady-state inhibition kinetics with nitrocefin as indicator substrate; format: biochemical; conditions: for kobs react 30min: after a 30 min incubation of 1:90 enzyme:inhibitor ratio; for tn (24h): inhibitor:enzyme ratio decreasing activity by 95% after 24 h incubation
ADC-7 β-lactamase = assay: IC50, turnover number and timed inactivation with nitrocefin; format: biochemical
Outline: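 Enzyme in 10 mM phosphate-buffered saline, pH 7.4, read by diode-array spectrophotometry with nitrocefin (Δε482 = 17,400 M−1cm−1) at 100 μM. IC50: initial velocities after 5 min enzyme–inhibitor pre-incubation. tn: 24 h incubation with increasing inhibitor, then residual activity assayed. Timed inactivation: I:E ratio set from tn; steady-state velocities at set time points over 45 min.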

PDC-3 β-lactamase = PDC-3 β-lactamase (Pseudomonas aeruginosa, UniProt P24735, T105A); assay: IC50 and turnover number with nitrocefin; format: biochemical
OXA-24 β-lactamase = OXA-24 β-lactamase (Acinetobacter baumannii, UniProt Q8RLA6); assay: IC50 and turnover number with nitrocefin; format: biochemical
[1] = Spontaneous hydrolysis followed by UV difference spectroscopy; format: physicochemical; conditions: 3.5 μM in 10 mM PBS, pH 7.4
TEM-2 β-lactamase = conditions: cited from earlier work

Compound	IC50 higher than clavulanate (SHV-1 β-lactamase; SHV-1)	IC50 higher than tazobactam (SHV-1 β-lactamase; SHV-1)	Ki greater than tazobactam and clavulanate (SHV-1 β-lactamase; SHV-1)	kobs react lower than clavulanate (SHV-1 β-lactamase; SHV-1)	kobs react lower than tazobactam (SHV-1 β-lactamase; SHV-1)	Ki (SHV-1 β-lactamase; SHV-1, Kiapp corrected for nitrocefin affinity (Km = 20 μM))	IC50 (SHV-1 β-lactamase; SHV-1, NCF 100 μM, 5 min pre-incubation of enzyme with inhibitor)	kobs react 30min (SHV-1 β-lactamase; SHV-1)	tn (24h) (SHV-1 β-lactamase; SHV-1)	inactivation of SHV-1 in timed inactivation (SHV-1 β-lactamase; […] nM SHV-1 with 980 nM DCM-1-10 (I:E = 7:1), within 45 min)	timed inactivation of ADC-7 in words (ADC-7 β-lactamase; 100 nM ADC-7 with 4.5 μM DCM-1-10, I:E of 45:1)	IC50 (ADC-7 β-lactamase; ADC-7)	IC50 in words (ADC-7 β-lactamase; ADC-7)	IC50 (PDC-3 β-lactamase)	IC50 in words (PDC-3 β-lactamase)	IC50 (OXA-24 β-lactamase)	spontaneous rate of hydrolysis [1]	pseudo first order rate constant of spontaneous hydrolysis ([1]; absorbance at 228 nm)	inhibition of TEM-2 β-lactamase in words (TEM-2 β-lactamase)	KI (SHV-1 β-lactamase; SHV-1, from fit of kobs versus inhibitor concentration)
7-(tert-butoxycarbonyl)methylidenecephalosporin sulfone [DCM-1-10]	4 fold	27 fold	about 166 fold	at least 333 fold	67 fold	> 20 µM	0.8 ± 0.1 µM	0.0006 ± 0.0001 s⁻¹	7	95%	rapid compared to SHV-1	0.13 ± 0.01 µM	submicromolar	0.74 ± 0.08 µM	submicromolar	> 100 µM	0.0002 µM/s	3e-05 s⁻¹	potent and specific inhibition	
O=C(O)[C@H]1/C(=C/CO)O[C@@H]2CC(=O)N21 [Clavulanate, clavulanic acid, reference compound]								> 0.2 s⁻¹	40											2.6 ± 0.3 µM
C[C@]1(Cn2ccnn2)[C@H](C(=O)O)N2C(=O)C[C@H]2S1(=O)=O [Tazobactam, tazobactam, reference compound]								0.040 ± 0.001 s⁻¹	5											
